Measured values from ChEMBL document CHEMBL3297658, “Potent fluorinated agelastatin analogues for chronic lymphocytic leukemia: design, synthesis, and pharmacokinetic studies” (J Med Chem, 2014).
≈ marks a conversion by molar mass, not a printed value.

Experiments:
[1] = Antitumor activity against CLL1 cells isolated from CLL patient assessed as cell viability after 48 hrs by FACS analysis; assay type: functional, cell-based; conditions: Homo sapiens
Procedure, shortened: (§1)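 Primary CLL patient cells or JVM-2 line cultured 48 h (37 °C, 5% CO2) in RPMI + 10% FBS with graded compound. Stained 30 min at 37 °C with 40 nM DiOC6 and 10 μg/mL PI, then flow cytometry (525 nm DiOC6, 600 nm PI). Viability = % DiOC6+/PI− relative to untreated or vehicle control. EC50 and SE fitted from dose–response curves.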

[2] = Antitumor activity against CLL2 cells isolated from CLL patient assessed as cell viability after 48 hrs by FACS analysis; assay type: functional, cell-based, Homo sapiens; conditions: Homo sapiens, CLL2, 48 h; procedure, shortened: as §1
[3] = Antitumor activity against human JVM2 cells assessed as cell viability after 48 hrs by FACS analysis; assay type: functional, cell-based; conditions: JVM-2, 48 h; procedure, shortened: as §1
HeLa = assay: Antitumor activity against human HeLa cells assessed as cell viability by MTT assay; assay type: functional, cell-based
Procedure, shortened: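 Adherent HeLa cells exposed to compound, then medium replaced with 0.5 mg/mL MTT in phenol-red-free RPMI and incubated overnight at 37 °C. Lysed with 15% SDS/0.015 M HCl and OD read at 570 nm once formazan dissolved. EC50 and SE derived from dose–response curves.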

Liver microsome = assay: Metabolic stability in human liver microsomes at 100 uM measured after 1 hr by LC/MS analysis in presence of 1 mM NADPH; assay type: ADME
Procedure, shortened: (§2)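 Microsomes (final protein 5 mg/mL, mouse or human) in 0.1 M sodium phosphate pH 7.4 with compound at 100 μM final (DMSO <1%). Preincubated 5 min at 37 °C, started with NADPH (1 mM final), run 60 min at 37 °C with agitation. Stopped with MeOH and centrifuged; supernatant analysed by LCMS. Controls: zero time, no NADPH, heat-inactivated microsomes, and 7-ethoxycoumarin as CYP substrate.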

Liver = assay: Metabolic stability in mouse liver microsomes at 100 uM measured after 1 hr by LC/MS analysis in presence of 1 mM NADPH; assay type: ADME; procedure, shortened: as §2
[4] = Antitumor activity against CLL3 cells isolated from CLL patient assessed as cell viability after 48 hrs by FACS analysis; assay type: functional, cell-based; conditions: Homo sapiens; procedure, shortened: as §1
[5] = Antitumor activity against CLL4 cells isolated from CLL patient assessed as cell viability after 48 hrs by FACS analysis; assay type: functional, cell-based; conditions: Homo sapiens; procedure, shortened: as §1
[6] = Antitumor activity against CLL5 cells isolated from CLL patient assessed as cell viability after 48 hrs by FACS analysis; assay type: functional, cell-based; conditions: Homo sapiens; procedure, shortened: as §1
[7] = Antitumor activity against CLL6 cells isolated from CLL patient assessed as cell viability after 48 hrs by FACS analysis; assay type: functional, cell-based; conditions: Homo sapiens, CLL6, 48 h; procedure, shortened: as §1
[8] = Solubility of compound in water at 25 degC; assay type: physicochemical; conditions: buffer
[9] = Lipophilicity, log P of compound at 25 degC; assay type: physicochemical; conditions: octanol/water
[10] = AUC in BALB/c mouse plasma at 2.5 mg/kg, ip administered as single dose by LC/MS analysis; assay type: ADME, organism-based; parameters: dose 2.5 mg/kg, route intraperitoneal
Procedure, shortened: (§3)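 Female BALB/c mice dosed at 6 weeks of age with a single intraperitoneal dose of 2.5 or 5.0 mg/kg, n = 4. Tail-vein blood taken at set times and stored at -80 °C. Samples precipitated with CH3CN, spun at 3000g for 10 min, concentrated, reconstituted in 1:1 CH3CN/H2O and quantified by LCMS. PK parameters derived from the concentration–time curves.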

[11] = Cmax in BALB/c mouse plasma at 2.5 mg/kg, ip administered as single dose by LC/MS analysis; assay type: ADME, organism-based; parameters: dose 2.5 mg/kg, route intraperitoneal; procedure, shortened: as §3
[12] = Tmax in BALB/c mouse plasma at 2.5 mg/kg, ip administered as single dose by LC/MS analysis; assay type: ADME, organism-based; parameters: dose 2.5 mg/kg, route intraperitoneal; procedure, shortened: as §3
[13] = Half life in BALB/c mouse plasma at 2.5 mg/kg, ip administered as single dose by LC/MS analysis; assay type: ADME, organism-based; parameters: dose 2.5 mg/kg, route intraperitoneal; conditions: BALB/c, plasma; procedure, shortened: as §3
[14] = AUC in BALB/c mouse plasma at 5 mg/kg, ip administered as single dose by LC/MS analysis; assay type: ADME, organism-based; parameters: dose 5 mg/kg, route intraperitoneal; procedure, shortened: as §3
[15] = Cmax in BALB/c mouse plasma at 5 mg/kg, ip administered as single dose by LC/MS analysis; assay type: ADME, organism-based; parameters: dose 5 mg/kg, route intraperitoneal; procedure, shortened: as §3
[16] = Tmax in BALB/c mouse plasma at 5 mg/kg, ip administered as single dose by LC/MS analysis; assay type: ADME, organism-based; parameters: dose 5 mg/kg, route intraperitoneal; procedure, shortened: as §3
[17] = Half life in BALB/c mouse plasma at 5 mg/kg, ip administered as single dose by LC/MS analysis; assay type: ADME, organism-based; parameters: dose 5 mg/kg, route intraperitoneal; procedure, shortened: as §3
Plasma = assay: Protein binding in BALB/c mouse plasma at 50 uM after 1 to 24 hrs by LC-MS method; assay type: ADME, cell-free
Procedure, shortened: (§4)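 Compound added to pooled female BALB/c mouse plasma or serum, or to human AB serum, at 50 μM final (1% DMSO) and incubated at 37 °C with gentle agitation. Aliquots taken at 0, 0.5, 1, 2, 8, 18 and 24 h, proteins precipitated with CH3CN, spun at 3000g for 10 min, supernatant analysed by LCMS. Run in triplicate.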

Serum [18] = assay: Protein binding in BALB/c mouse serum at 50 uM after 1 to 24 hrs by LC-MS method; assay type: ADME; procedure, shortened: as §4
Serum [19] = assay: Protein binding in human AB serum at 50 uM after 1 to 24 hrs by LC-MS method; assay type: ADME; procedure, shortened: as §4
[20] = Drug recovery in BALB/c mouse plasma at 50 uM after 24 hrs by LC-MS method; assay type: ADME, cell-free; conditions: read-out: Drug recovery; procedure, shortened: as §4
[21] = Drug recovery in BALB/c mouse serum at 50 uM after 24 hrs by LC-MS method; assay type: ADME, cell-free; conditions: read-out: Drug recovery; procedure, shortened: as §4
[22] = Drug recovery in human AB serum at 50 uM after 24 hrs by LC-MS method; assay type: ADME, cell-free; conditions: read-out: Drug recovery; procedure, shortened: as §4

EC50 (HeLa) [µM]	SMILES	EC50 [1] [µM]	EC50 [2] [µM]	EC50 [3] [µM]	EC50 [4] [µM]	EC50 [5] [µM]	EC50 [6] [µM]	EC50 [7] [µM]	also measured
61.5	CN1C(=O)N[C@H]2[C@@H]3NC(=O)c4cccn4[C@@H]3C[C@]21O	541	3.9	120	–	–	–	–	Stability (Liver microsome): Stable; Stability (Liver): Stable
3.4	CN1C(=O)N[C@H]2[C@@H]3NC(=O)c4ccc(C#N)n4[C@@H]3C[C@]21O	11.1	0.71	38	8.37	8.41	4.79	0.84	–
–	CN1C(=O)N[C@H]2[C@@H]3NC(=O)c4cc(Br)c(Br)n4[C@@H]3C[C@]21O	26.3	4.46	3.53	–	–	–	–	–
–	CN1C(=O)N[C@H]2[C@@H]3NC(=O)c4cc(Br)cn4[C@@H]3C[C@]21O	19.4	9.22	71.5	–	–	–	–	–
0.6	CN1C(=O)N[C@H]2[C@@H]3NC(=O)c4cc(Cl)c(Cl)n4[C@@H]3C[C@]21O	1.56	0.52	0.28	0.98	4.42	2.02	7.5	–
–	CN1C(=O)N[C@H]2[C@@H]3NC(=O)c4cc(Cl)cn4[C@@H]3C[C@]21O	35.9	6.05	5.33	–	–	–	–	–
1.18	CN1C(=O)N[C@H]2[C@@H]3NC(=O)c4ccc(I)n4[C@@H]3C[C@]21O	5.96	0.73	2.62	6.61	3.04	3.06	12.9	–
262	CN1C(=O)N[C@H]2[C@@H]3NC(=O)c4cc(I)c(I)n4[C@@H]3C[C@]21O	26.4	96	49	–	–	–	–	–
0.061	CN1C(=O)N[C@H]2[C@@H]3NC(=O)c4cc(I)cn4[C@@H]3C[C@]21O	25.5	94.9	222	–	–	–	–	–
0.15	CN1C(=O)N[C@H]2[C@@H]3NC(=O)c4ccc(C(F)(F)F)n4[C@@H]3C[C@]21O	0.43	0.064	0.66	3.04	0.33	28.4	0.65	solubility [8]: 300 µg/mL (≈ 908 µM); logP [9]: 0.78; AUC [10]: 12.9 µM·h; Cmax [11]: 4.18 µM; Tmax [12]: 15 min; half-life [13]: 72 min; AUC [14]: 6.51 µM·h; Cmax [15]: 3.25 µM; Tmax [16]: 30 min; half-life [17]: 45 min; Stability (Liver microsome): Stable; Stability (Liver): Stable; PPB (Plasma): Not Active; PB (Serum [18]): Not Active; PB (Serum [19]): Not Active; remaining at 24 h, 50 µM [20]: 65%; remaining at 24 h, 50 µM [21]: 65%; remaining at 24 h, 50 µM [22]: 65%

SMILES	EC50 (HeLa) [µM]	EC50 [1] [µM]	EC50 [2] [µM]	EC50 [3] [µM]	EC50 [4] [µM]	EC50 [5] [µM]	EC50 [6] [µM]	EC50 [7] [µM]	also measured
CN1C(=O)N[C@H]2[C@@H]3NC(=O)c4ccc(Cl)n4[C@@H]3C[C@]21O	0.63	0.95	0.32	0.2	3.8	1.98	0.34	2.2	–
